Measured values published in paper PMC9593962 (Journal of chemical information and modeling, 2021).

Legend:
[1] = target: rDAT (Rattus norvegicus, UniProt P23977); test: Radioligand binding assay of rDAT with [3H]WIN35,428 in rat striatal membranes
[2] = target: hERG (Homo sapiens, UniProt Q12809); test: Patch-clamp electrophysiology of hERG blockade in HEK 293 cells; format: cell-based; settings: for IC50: read-out: IC50 at hERG, patch-clamp, whole cell tail currents
Procedure, shortened: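 Whole-cell patch clamp of hERG (described as mutants) expressed in HEK 293 cells. Pipette: 10 mM KCl, 110 mM K-aspartate, 5 mM MgCl2, 5 mM Na2ATP, 10 mM EGTA, 5 mM HEPES, 1 mM CaCl2, pH 7.2. Holding at −80 mV, 1-s step to +50 mV, tail current read at −100 mV. Test compound freshly dissolved in Tyrode, used within two hours.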

Sequence of hERG (Q12809 whole entry): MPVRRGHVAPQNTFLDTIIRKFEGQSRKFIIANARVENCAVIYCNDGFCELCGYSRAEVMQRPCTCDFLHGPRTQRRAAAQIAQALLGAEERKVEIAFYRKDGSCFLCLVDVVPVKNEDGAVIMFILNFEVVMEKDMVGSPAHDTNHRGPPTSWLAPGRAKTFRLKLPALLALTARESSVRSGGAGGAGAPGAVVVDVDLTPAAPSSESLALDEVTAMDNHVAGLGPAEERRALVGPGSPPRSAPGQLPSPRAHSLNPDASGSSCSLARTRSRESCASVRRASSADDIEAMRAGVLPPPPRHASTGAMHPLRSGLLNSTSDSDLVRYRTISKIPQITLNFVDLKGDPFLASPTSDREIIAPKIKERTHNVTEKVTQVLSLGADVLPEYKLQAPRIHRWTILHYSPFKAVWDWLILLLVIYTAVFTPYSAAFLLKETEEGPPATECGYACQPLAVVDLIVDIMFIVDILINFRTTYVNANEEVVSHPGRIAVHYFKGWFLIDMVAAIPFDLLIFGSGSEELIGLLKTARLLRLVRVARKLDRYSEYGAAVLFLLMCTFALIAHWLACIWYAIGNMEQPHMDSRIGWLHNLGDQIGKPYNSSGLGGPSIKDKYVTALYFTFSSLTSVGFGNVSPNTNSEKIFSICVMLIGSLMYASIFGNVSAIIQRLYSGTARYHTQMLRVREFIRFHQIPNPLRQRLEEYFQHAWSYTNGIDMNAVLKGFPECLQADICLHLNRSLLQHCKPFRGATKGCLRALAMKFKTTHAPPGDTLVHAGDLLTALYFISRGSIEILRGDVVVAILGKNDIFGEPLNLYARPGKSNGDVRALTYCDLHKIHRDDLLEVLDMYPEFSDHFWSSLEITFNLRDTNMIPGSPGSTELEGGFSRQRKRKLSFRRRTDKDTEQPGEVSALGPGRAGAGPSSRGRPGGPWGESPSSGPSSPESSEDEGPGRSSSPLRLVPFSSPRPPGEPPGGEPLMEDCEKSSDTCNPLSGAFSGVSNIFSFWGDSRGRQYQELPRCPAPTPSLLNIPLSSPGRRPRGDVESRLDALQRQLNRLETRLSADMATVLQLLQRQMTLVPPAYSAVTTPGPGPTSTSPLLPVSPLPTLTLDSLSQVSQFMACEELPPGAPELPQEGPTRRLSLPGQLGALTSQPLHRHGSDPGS
Sequence of rDAT (P23977 whole entry): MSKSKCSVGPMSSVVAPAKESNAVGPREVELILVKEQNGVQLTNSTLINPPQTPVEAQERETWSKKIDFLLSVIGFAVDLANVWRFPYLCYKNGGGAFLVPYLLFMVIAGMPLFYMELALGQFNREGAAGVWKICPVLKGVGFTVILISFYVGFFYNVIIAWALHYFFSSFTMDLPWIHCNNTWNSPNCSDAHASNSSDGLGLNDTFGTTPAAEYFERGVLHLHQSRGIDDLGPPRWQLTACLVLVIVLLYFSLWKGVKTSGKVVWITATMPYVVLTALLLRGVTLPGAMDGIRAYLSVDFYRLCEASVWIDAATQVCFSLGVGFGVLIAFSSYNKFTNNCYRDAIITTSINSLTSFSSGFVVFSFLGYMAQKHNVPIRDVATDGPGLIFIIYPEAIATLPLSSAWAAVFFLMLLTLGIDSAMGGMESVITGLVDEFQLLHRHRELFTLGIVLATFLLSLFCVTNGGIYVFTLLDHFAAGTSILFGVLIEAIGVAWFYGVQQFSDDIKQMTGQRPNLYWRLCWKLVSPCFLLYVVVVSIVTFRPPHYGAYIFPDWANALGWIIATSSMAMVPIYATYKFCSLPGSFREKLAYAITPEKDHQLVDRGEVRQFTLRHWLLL

| Compound | fold higher affinity than JJC8-016 at DAT ([1]; ratio of Ki values, JJC8-088 versus JJC8-016) | Ki ([1]; read-out: Ki at DAT, [3H]WIN35,428 as the radioligand) | fold lower affinity than JJC8-016 at hERG ([2]; ratio of IC50 values, JJC8-088 versus JJC8-016) | IC50 [2] |
| --- | --- | --- | --- | --- |
| [O-][S+](CCN1CCN(CC(O)Cc2ccccc2)CC1)C(c1ccc(F)cc1)c1ccc(F)cc1 (centres unmarked) [JJC8-088] | ~ 90 fold | 2.6 nM | ~ 2 fold | 130 nM |
| Fc1ccc(C(SCCNCCCc2ccccc2)c2ccc(F)cc2)cc1 [JJC8-016] |  |  |  | 60 nM |
